In ChEMBL document CHEMBL1240389, “In vitro and in vivo activities of the novel anticytomegalovirus compound AIC246” (Antimicrob Agents Chemother, 2010):
Calls of active or inactive are those of the source. The rule behind the calls is not given here.

Assays:
[1] = test system: Human betaherpesvirus 5; test: Antiviral activity against human cytomegalovirus AD169 infected in NHDF at 11 uM treated after 57 hrs postinfection measured after 7 days by GFP-based fluorescent reduction assay; type: functional, organism-based
[2] = test system: Human betaherpesvirus 5; test: Antiviral activity against human cytomegalovirus AD169 infected in NHDF at 10 times EC50 treated postinfection and measured after 7 days by GFP-based fluorescent reduction assay
[3] = Cytotoxicity against human HS27 cells infected with human cytomegalovirus after 7 days by alamar blue assay; type: cell-based
Summary of the method: (§1)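 Fibroblasts seeded at 1.5 × 10⁴/well, incubated overnight, then given drug in 3-fold serial dilutions from 0.33 mM (DMSO constant 0.66%). After 7 days, alamarBlue added and fluorescence read; signal as % of untreated cell controls versus log concentration; CC50 from dose-response curves. At least three experiments with duplicates.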

[4] = Cytotoxicity against HLF infected with human cytomegalovirus after 7 days by alamar blue assay; settings: HLF cells infected with human cytomegalovirus; summary of the method: as §1
[5] = Selectivity index, ratio of CC50 for human HS27 cells to EC50 for human cytomegalovirus infected in human HS27 cells; type: toxicity, cell-based; settings: HS27 cells infected with human cytomegalovirus, read-out: Selectivity Index
Summary of the method: (§2)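 SI = CC₅₀/EC₅₀ in the same fibroblast type. EC₅₀: GFP-expressing HCMV AD169, 3-fold dilutions, 7 days at 37°C, GFP units by CCD camera. CC₅₀ run in parallel: 1.5 × 10⁴ cells/well overnight, 3-fold dilutions from 0.33 mM (DMSO constant 0.66%), 7 days, alamarBlue fluorescence as % of untreated cells; ≥3 runs in duplicate.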

[6] = Selectivity index, ratio of CC50 for HEL299 cells to EC50 for human cytomegalovirus infected in HEL299 cells; type: toxicity, cell-based, HEL 299; settings: read-out: Selectivity Index; summary of the method: as §2
[7] = Cytotoxicity against human MRC5 cells infected with human cytomegalovirus after 7 days by alamar blue assay; type: cell-based; summary of the method: as §1
[8] = Cytotoxicity against NHDF infected with human cytomegalovirus after 7 days by alamar blue assay; type: cell-based; settings: NHDF cells infected with human cytomegalovirus; summary of the method: as §1
[9] = Selectivity index, ratio of CC50 for human MRC5 cells to EC50 for human cytomegalovirus infected in human MRC5 cells; type: toxicity, cell-based; settings: MRC5 cells infected with human cytomegalovirus, read-out: Selectivity Index; summary of the method: as §2
[10] = Cytotoxicity against HEL299 cells infected with human cytomegalovirus after 7 days by alamar blue assay; type: cell-based, HEL 299; summary of the method: as §1

## CN(C)c1cccc2c(S(=O)(=O)Nc3ccc(NC(=O)C(C)(C)CO)cc3)cccc12
[1]
  Activity: inactive
[2]
  Activity: Active

## Nc1nc(O)c2ncn(COC(CO)CO)c2n1 [GANCICLOVIR]
[3]
  CC50 at 168 h: > 333 µM
[4]
  CC50 at 168 h: > 333 µM
[5]
  selectivity ratio: > 1040
[6]
  selectivity ratio: > 139
[7]
  CC50 at 168 h: > 333 µM
[8]
  CC50 at 168 h: > 333 µM
[9]
  selectivity ratio: > 202
[10]
  CC50 at 168 h: > 333 µM
